Reference: ChEMBL document CHEMBL4184147, “Polyphenolic Phytochemicals in Cancer Prevention and Therapy: Bioavailability versus Bioefficacy” (J Med Chem, 2017)
pIC50: −log10 of the molar value.

Key:
HT-29 [1] = experiment: Cytotoxicity against human HT-29 cells assessed as decrease in cell viability after 48 hrs by trypan blue exclusion and LDH release; details: HT-29, 48 h
LN-229 [2] = experiment: Cytotoxicity against human LN229 cells assessed as cell viability at 34 uM after 48 hrs by MTT assay; type: functional; details: LN-229, 48 h, read-out: Activity
[3] = Cmax in mouse at 10 mg/kg, iv by LC-MS/MS method; type: ADME, organism-based; parameters: dose 10 mg/kg, route intravenous; details: in vivo
In short: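 Mouse iv dosing used polyphenol dissolved in DMSO:ethanol (2:1), with total injected volume never above 30 μL. Plasma levels were measured by previously described methods.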

BXPC-3 [4] = experiment: Cytotoxicity against human BxPC3 cells assessed as decrease in cell viability after 48 hrs by MTT assay; type: functional, cell-based; details: BXPC-3, 48 h
[5] = Cytotoxicity against human MML1 cells assessed as decrease in cell viability after 48 hrs by MTT assay; type: functional, cell-based
A549 [6] = experiment: Cytotoxicity against human A549 cells assessed as decrease in cell viability after 48 hrs by trypan blue exclusion and LDH release; details: A549, 48 h
[7] = Cmax in mouse at 100 mg/kg, po by HPLC method; type: ADME, organism-based; parameters: dose 100 mg/kg, route oral; details: in vivo
In short: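 For oral dosing, polyphenol was dissolved in a self-microemulsifying delivery system: 60% surfactant (emulsifier OP:Cremophor EL 1:1), 30% cosurfactant (PEG 400) and 10% oil (ethyl oleate). Total volume given was never above 100 μL. Plasma levels were quantified by previously described methods.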

MDA-MB-231 [8] = experiment: Cytotoxicity against human MDA-MB-231 cells assessed as decrease in cell viability after 48 hrs by trypan blue exclusion and LDH release; details: MDA-MB-231, 48 h
U-87 MG [9] = experiment: Cytotoxicity against human U87 cells assessed as decrease in cell viability after 48 hrs by trypan blue exclusion and LDH release
COLO 201 [10] = experiment: Cytotoxicity against human COLO201 cells assessed as decrease in cell viability after 48 hrs by trypan blue exclusion and LDH release; details: COLO 201, 48 h
PANC-1 [11] = experiment: Cytotoxicity against human PANC1 cells assessed as decrease in cell viability after 48 hrs by MTT assay; type: functional, cell-based; details: PANC-1, 48 h
SK-MEL-2 [12] = experiment: Cytotoxicity against human SK-MEL-2 cells assessed as cell viability at 34 uM after 48 hrs by MTT assay; type: functional; details: SK-MEL-2, 48 h, read-out: Activity
NCI-H460 [13] = experiment: Cytotoxicity against human NCI-H460 cells assessed as cell viability at 34 uM after 48 hrs by trypan blue exclusion and LDH release; details: NCI-H460, 48 h
NCI-H460 [14] = experiment: Cytotoxicity against human NCI-H460 cells assessed as decrease in cell viability after 48 hrs by MTT assay; type: functional, cell-based; details: NCI-H460, 48 h
[15] = Plasma concentration in mouse at 10 mg/kg, iv at 60 mins by LC-MS/MS method; type: ADME, organism-based
In short: (§1)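 For IV dosing, compound dissolved in DMSO:ethanol (2:1), total volume no more than 30 μL. For oral dosing, compound given in a self-microemulsifying delivery system (60% surfactant, emulsifier OP:Cremophor EL 1:1; 30% PEG 400; 10% ethyl oleate), total volume no more than 100 μL. Plasma levels measured by previously described methods.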

T47D [16] = experiment: Cytotoxicity against human T47D cells assessed as cell viability at 34 uM after 48 hrs by MTT assay; type: functional; details: read-out: Activity
[17] = Cytotoxicity against human MML1 cells assessed as cell viability at 34 uM after 48 hrs by MTT assay; type: functional; details: read-out: Activity
[18] = Plasma concentration in mouse at 10 mg/kg, iv at 120 mins by LC-MS/MS method; type: ADME, organism-based
In short: as §1

A549 [19] = experiment: Cytotoxicity against human A549 cells assessed as decrease in cell viability at 20 uM after 48 hrs by SRB method relative to control; type: functional
[20] = Tmax in mouse at 10 mg/kg, iv by LC-MS/MS method; type: ADME, organism-based; details: in vivo
In short: as §1

BXPC-3 [21] = experiment: Cytotoxicity against human BxPC3 cells assessed as cell viability at 34 uM after 48 hrs by MTT assay; type: functional; details: BXPC-3, 48 h, read-out: Activity
MCF7 = experiment: Cytotoxicity against human MCF7 cells assessed as decrease in cell viability at 20 uM after 48 hrs by SRB method relative to control; type: functional
A-375 = experiment: Cytotoxicity against human A375 cells assessed as decrease in cell viability at 20 uM after 48 hrs by SRB method relative to control; type: functional
[22] = Tmax in mouse at 100 mg/kg, po by HPLC method; type: ADME, organism-based; details: in vivo
In short: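 Given orally in a self-microemulsifying delivery system (60% surfactant, emulsifier OP:Cremophor EL 1:1; 30% PEG 400 cosurfactant; 10% ethyl oleate oil), total volume no more than 100 μL. Plasma levels measured by previously described methods.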

MDA-MB-231 [23] = experiment: Cytotoxicity against human MDA-MB-231 cells assessed as cell viability at 34 uM after 48 hrs by MTT assay; type: functional; details: MDA-MB-231, 48 h, read-out: Activity
A549 [24] = experiment: Cytotoxicity against human A549 cells assessed as cell viability at 34 uM after 48 hrs by trypan blue exclusion and LDH release; details: A549, 48 h
LN-229 [25] = experiment: Cytotoxicity against human LN229 cells assessed as decrease in cell viability after 48 hrs by trypan blue exclusion and LDH release; details: LN-229, 48 h
PANC-1 [26] = experiment: Cytotoxicity against human PANC1 cells assessed as cell viability at 34 uM after 48 hrs by MTT assay; type: functional; details: PANC-1, 48 h, read-out: Activity
U-87 MG [27] = experiment: Cytotoxicity against human U87 cells assessed as cell viability at 34 uM after 48 hrs by MTT assay; type: functional, U-87MG ATCC; details: read-out: Activity
COLO 201 [28] = experiment: Cytotoxicity against human COLO201 cells assessed as cell viability at 34 uM after 48 hrs by trypan blue exclusion and LDH release; details: COLO 201, 48 h
[29] = Plasma concentration in mouse at 100 mg/kg, po at 60 mins by LC-MS/MS method; type: ADME, organism-based
In short: as §1

T47D [30] = experiment: Cytotoxicity against human T47D cells assessed as decrease in cell viability after 48 hrs by trypan blue exclusion and LDH release
SK-MEL-2 [31] = experiment: Cytotoxicity against human SK-MEL-2 cells assessed as decrease in cell viability after 48 hrs by MTT assay; type: functional, cell-based; details: SK-MEL-2, 48 h
HT-29 [32] = experiment: Cytotoxicity against human HT-29 cells assessed as decrease in cell viability at 20 uM after 48 hrs by SRB method relative to control; type: functional
HT-29 [33] = experiment: Cytotoxicity against human HT-29 cells assessed as cell viability at 34 uM after 48 hrs by MTT assay; type: functional; details: HT-29, 48 h, read-out: Activity

Compound: COc1cc(/C=C/c2ccc(O)cc2)cc(OC)c1 [PTEROSTILBENE]
- pIC50 (HT-29 [1]): 4.55
- viability at 34 µM (LN-229 [2]): 98%
- Cmax [3]: 67 µM
- pIC50 (BXPC-3 [4]): 4.51
- pIC50 [5]: 4.77
- pIC50 (A549 [6]): 4.59
- Cmax [7]: 25 µM
- pIC50 (MDA-MB-231 [8]): 4.20
- pIC50 (U-87 MG [9]): 4.47
- pIC50 (COLO 201 [10]): 4.54
- pIC50 (PANC-1 [11]): 4.30
- viability at 34 µM (SK-MEL-2 [12]): 85%
- viability at 34 µM (NCI-H460 [13]): 83%
- pIC50 (NCI-H460 [14]): 4.77
- concentration at 1 h [15]: 15 µM
- viability at 34 µM (T47D [16]): 91%
- viability at 34 µM [17]: 87%
- concentration at 2 h [18]: < 1000 nM
- Activity (A549 [19]): 40%
- Tmax [20]: 5 min
- viability at 34 µM (BXPC-3 [21]): 97%
- Activity (MCF7): 25%
- Activity (A-375): 30%
- Tmax [22]: 10 min
- viability at 34 µM (MDA-MB-231 [23]): 90%
- viability at 34 µM (A549 [24]): 81%
- pIC50 (LN-229 [25]): 4.85
- viability at 34 µM (PANC-1 [26]): 94%
- viability at 34 µM (U-87 MG [27]): 103%
- viability at 34 µM (COLO 201 [28]): 95%
- concentration at 1 h [29]: < 1000 nM
- pIC50 (T47D [30]): 4.46
- pIC50 (SK-MEL-2 [31]): 4.77
- Activity (HT-29 [32]): 10%
- viability at 34 µM (HT-29 [33]): 96%
